Source: PubChem BioAssay
The sample as a whole holds a higher share of hits than the screen did.
A1 apoptosis 2: A1 inhibitors via caspase activation, primary screen, cell-based, luminescence, HTS, two replicates. MEF A1-2A-BIM cells, caspase-Glo luminescence, 3 h; percent of clofoctol response, DMSO zero. caspase activation, % (test concentration not listed). 24,000 tested, under 10 active. AID 2465, 2010; in the data active means caspase activation above about 5.9%
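Material: mouse embryonic fibroblasts co-expressing A1 and BIM (A1-2A-BIM), primed for A1 dependence / Quantity: 2500 cells/well / Buffer or medium: RPMI-1640 growth medium with 10% FBS / Doses: 50 nL compound per well, pinned / Schedule: 3 h compound exposure at 37 °C / Signal: Caspase-Glo luminescence (DEVD substrate) / Measure: Caspase-3/7 activation, seen as rise in luminescence signal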
T cruzi intra: inhibitors of intracellular Trypanosoma cruzi, primary screen, cell-based, plate reader, single point, set 2. intracellular Trypanosoma cruzi in host cells. activity score (inhibition), % at 5.01 µM. 22,000 compounds, 4.9% hits. AID 651903, 2012; in the data active means activity score above about 55%;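 further: parasites and compound incubated about four days before reading; 0% = median of neutral control wells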
INS-1E rescue: protection of INS-1E cells from cytokine death, primary screen, ATP luminescence, single point; 20,000 compounds, 0.1% hits; INS-1E cytokine-induced death, 48 h; normalised: neutral wells 0, positive control 100; protection from cytokine-induced ATP loss, % at 10 µM; AID 488910, 2010;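 active means mean replicate protection from cytokine-induced ATP loss at least 50% and at least 75% of replicates each reaching 50%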
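Assay system – rat INS-1E insulinoma cell line · Quantity – 8000 cells per well · Buffer or medium – RPMI without phenol red, 5% FBS · Schedule – 48 h co-treatment, 10 min post-lysis read · Technique – luminescent ATP assay (CellTiter-Glo)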
Numbers without * were called inactive; ? = inconclusive; nt = not tested or not shown.

SMILES | A1 apoptosis 2 | T cruzi intra | INS-1E rescue
C[C@@H]1CN([C@H](C)CO)C(=O)Cc2cc(NS(=O)(=O)c3ccc(F)cc3)ccc2O[C@H]1CN(C)Cc1ccc(Oc2ccccc2)cc1 | -1.0 | 66.2* | -45.4
COc1ccc([Si](C)(C)[C@@H]2[C@@H](CCn3cc(CCO)nn3)O[C@]3(C(=O)N(C)c4c(Br)cc(C)cc43)[C@H]2C)cc1 | 1.4 | nt | nt
C[C@@H]1CN([C@@H](C)CO)C(=O)c2cccc(NC(=O)C3CCCCC3)c2O[C@@H]1CN(C)S(=O)(=O)c1ccccc1 | nt | 56.7* | -1.9
C[C@H](CO)N1C[C@H](C)[C@@H](CN(C)Cc2ccc(Oc3ccccc3)cc2)Oc2c(NC(=O)C3CC3)cccc2C1=O | -1.3 | 47.6 | -24.6
C[C@@H]1CN([C@@H](C)CO)C(=O)c2cccc(NC(=O)Nc3ccc(F)cc3)c2O[C@@H]1CN(C)Cc1ccc(Cl)c(Cl)c1 | -1.5 | 20.6 | -70.6
C[C@H](CO)N1C[C@H](C)[C@H](CN(C)Cc2ccc(Oc3ccccc3)cc2)Oc2c(NC(=O)Nc3ccc4c(c3)OCO4)cccc2C1=O | -0.7 | 78.2* | -46.2
C[C@H]1CN([C@@H](C)CO)C(=O)c2cccc(NC(=O)Nc3ccccc3)c2O[C@@H]1CN(C)Cc1ccc(Cl)c(Cl)c1 | -0.8 | 8.8 | -13.1
Cc1ccc(S(=O)(=O)N[C@H](C(=O)NCCn2cc(CN3C(=O)COC[C@H]3c3ccccc3)nn2)C(C)C)cc1 | 0.7 | nt | nt
C[C@H]1CN([C@@H](C)CO)C(=O)c2cccc(N(C)C)c2O[C@H]1CN(C)Cc1ccc(C(=O)Nc2ccccc2N)cc1 | -0.2 | 58.8* | 1.8
COc1ccc(CN(C)C[C@@H]2Oc3ccc(NC(=O)Cc4ccccc4)cc3CC(=O)N([C@H](C)CO)C[C@H]2C)cc1 | -1.0 | 54.0 | 8.9
C[C@H]1CN([C@@H](C)CO)C(=O)Cc2cc(NC(=O)Nc3ccccc3)ccc2O[C@H]1CN(C)Cc1ccc(C(F)(F)F)cc1 | nt | 66.9* | -47.2
C[C@H](CO)N1C[C@H](C)[C@@H](CN(C)Cc2ccc(Oc3ccccc3)cc2)Oc2ccc(NC(=O)Nc3ccc(F)cc3)cc2CC1=O | -0.4 | nt | nt
COc1ccc(S(=O)(=O)N(C)C[C@H]2Oc3c(NC(=O)Nc4ccc(C(F)(F)F)cc4)cccc3C(=O)N([C@H](C)CO)C[C@@H]2C)cc1 | -0.8 | ? | -18.0
C[C@@H]1CN([C@H](C)CO)C(=O)c2cccc(NC(=O)Nc3ccc(C(F)(F)F)cc3)c2O[C@@H]1CN(C)CC1CC1 | -0.2 | -38.9 | -8.8
C[C@H](CO)N1C[C@H](C)[C@H](CN(C)Cc2ccc(-c3ccccc3)cc2)Oc2ccc(NC(=O)Nc3ccccc3)cc2CC1=O | nt | ? | -15.6
C[C@@H]1CCCCO[C@@H](CN(C)Cc2ccc3c(c2)OCO3)[C@@H](C)CN([C@H](C)CO)C(=O)c2cc(NC(=O)Nc3ccc(C(F)(F)F)cc3)ccc2O1 | nt | 65.2* | -16.2
C[C@H](CO)N1C[C@H](C)[C@H](CN(C)S(=O)(=O)c2ccc(F)cc2)Oc2ncc(C#Cc3ccccc3)cc2C1=O | nt | 61.8* | nt
Cc1ccsc1/C=N/NC(=O)c1cccc(C(=O)NO)c1 | -3.3 | -16.4 | 1.4
C[C@H]1CN([C@@H](C)CO)C(=O)Cc2cc(NC(=O)Nc3ccc(C(F)(F)F)cc3)ccc2O[C@@H]1CN(C)Cc1ccc(C(F)(F)F)cc1 | 0.0 | 69.4* | -80.8
COc1ccc(S(=O)(=O)N(C)C[C@@H]2Oc3ncc(C#Cc4cccc(F)c4)cc3C(=O)N([C@H](C)CO)C[C@@H]2C)cc1 | nt | 52.1 | nt
[N-]=[N+]=NCc1ccccc1C[C@@]1(C(N)=O)N=C(c2ccc(OCCCO)cc2)O[C@@H]1c1ccccc1 | -0.8 | nt | nt
C[C@@H]1CN([C@H](C)CO)C(=O)c2cccc(NC(=O)CCCCCC(=O)Nc3ccccc3N)c2O[C@@H]1CN(C)Cc1ccccc1 | nt | -31.8 | 0.6
O=C(CCCCCC(=O)N/N=C/c1ccccn1)NO | 0.0 | nt | nt
O=C1c2ccccc2[C@](Cc2ccccc2I)(C(=O)O)[C@H](c2ccc(CO)cc2)N1C1CCCCC1 | 0.1 | nt | nt
C[C@H](CO)N1C[C@H](C)[C@H](CN(C)C(=O)NC2CCCCC2)Oc2ncc(C#Cc3cccc(F)c3)cc2C1=O | nt | 63.4* | nt
SMILES | A1 apoptosis 2 | T cruzi intra | INS-1E rescue
Cc1ccc(S(=O)(=O)Nc2cccc3c2O[C@H](CN(C)Cc2ccc(C(=O)Nc4ccccc4N)cc2)[C@H](C)CN([C@H](C)CO)C3=O)cc1 | nt | 50.0 | 22.6
Cc1ccc(S(=O)(=O)N(C)C[C@@H]2Oc3ccc(NC(=O)c4ccncc4)cc3C(=O)N([C@H](C)CO)C[C@H]2C)cc1 | nt | -13.7 | 1.6
O=C(CCCCCC(=O)Nc1ccccc1O)N/N=C/c1cccs1 | -0.1 | nt | nt
COc1ccc(S(=O)(=O)N(C)C[C@H]2OCCCC[C@@H](C)Oc3ccc(NS(=O)(=O)c4ccc(Cl)cc4)cc3C(=O)N([C@H](C)CO)C[C@H]2C)cc1 | -0.9 | nt | nt
C[C@@H]1CCCCO[C@@H](CN(C)CC2CCCCC2)[C@H](C)CN([C@@H](C)CO)C(=O)c2cc(NC(=O)Nc3cccc4ccccc34)ccc2O1 | -0.1 | nt | nt
C[C@H](CO)N1C[C@H](C)[C@@H](CN(C)CC2CCCCC2)Oc2c(NS(=O)(=O)c3cn(C)cn3)cccc2C1=O | nt | -24.7 | 6.2
O=C(N/N=C/c1ccc(OCCO)cc1)c1ccccc1O | -6.3 | -1.4 | -11.0
C[C@@H]1CN([C@H](C)CO)C(=O)c2cc(NC(=O)Cc3cn(C)c4ccccc34)ccc2O[C@H]1CN(C)Cc1ccc(-c2ccccc2)cc1 | -1.5 | 13.0 | -10.3
Cc1ccc(S(=O)(=O)N(C)C[C@@H]2Oc3ccc(NC(=O)c4ccncc4)cc3C(=O)N([C@H](C)CO)C[C@@H]2C)cc1 | nt | 63.2* | -0.8
C[C@H]1CN([C@@H](C)CO)C(=O)c2cccc(NC(=O)Nc3ccc4c(c3)OCO4)c2O[C@H]1CN(C)Cc1ccc(C(=O)Nc2ccccc2N)cc1 | nt | 66.4* | -12.9
O=C(N/N=C/c1cc(Br)cc(Br)c1O)c1ccccn1 | nt | 78.3* | -42.4
C[C@H](CO)N1C[C@H](C)[C@H](CN(C)C(=O)Nc2ccc(C(F)(F)F)cc2)Oc2ccc(NC(=O)Nc3cccc4ccccc34)cc2CC1=O | 0.2 | 9.1 | -19.5
C[C@@H]1CN([C@@H](C)CO)C(=O)Cc2cc(NC(=O)Nc3ccc(F)cc3)ccc2O[C@@H]1CN(C)Cc1ccc(-c2ccccc2)cc1 | -0.7 | 61.0* | -6.0
COc1ccc(CN(C)C[C@H]2OCCCC[C@@H](C)Oc3ccc(NC(=O)Nc4ccc(C(F)(F)F)cc4)cc3C(=O)N([C@H](C)CO)C[C@@H]2C)cc1 | nt | 66.8* | -33.0
COC(=O)CCCCCCC(=O)N/N=C/c1cc(O)ccc1Br | -0.7 | 23.0 | 33.1
C[C@@H]1CN([C@@H](C)CO)C(=O)c2cccc(NC(=O)C3CCCCC3)c2O[C@H]1CN(C)Cc1ccc(C(F)(F)F)cc1 | -0.7 | 75.5* | -26.8
C[C@@H]1CN([C@@H](C)CO)C(=O)Cc2cc(NC(=O)c3ccncc3)ccc2O[C@@H]1CN(C)Cc1ccccc1 | nt | 0.4 | 1.1
